Experimental data published in ChEMBL document CHEMBL3603803, “Design and synthesis of dithiocarbamate linked β-carboline derivatives: DNA topoisomerase II inhibition with DNA binding and apoptosis inducing ability” (Bioorg Med Chem, 2015).
Active and inactive are the calls of the source. The calls are words filed in the database; no cut-off is given here.

Legend:
DU-145 [1] = assay: Induction of apoptosis in human DU145 cells assessed as wrinkled cells at 0.5 uM after 48 hrs by Hoechst 33258 staining-based confocal microscopic analysis; type: functional, cell-based
In short: (§1)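 Hoechst H33258 staining of treated DU-145 cells at 0.5 µM; apoptotic cells (apoptotic bodies, condensation, nuclear fragmentation) counted by manual field quantification under the microscope, compared with control.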

DU-145 [2] = assay: Induction of apoptosis in human DU145 cells assessed as DNA fragmented cells at 0.5 uM after 48 hrs by Hoechst 33258 staining-based confocal microscopic analysis; type: functional, cell-based; in short: as §1
[3] = target: DNA topoisomerase II (Homo sapiens) (UniProt P11388+Q02880); assay: Inhibition of DNA-topoisomerase 2 catalytic activity (unknown origin) using catenated kDNA as substrate assessed as formation of nicked circular and relaxed DNA at 1 to 100 uM after 30 mins by agarose gel electrophoresis; type: protein assay
In short: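 Catenated DNA incubated with topo II and compound at 1, 10 and 100 µM; gel products scored for linear DNA (poison type) versus nicked circular/relaxed DNA retained in wells (catalytic inhibitor type); etoposide at 1, 10, 100 µM as control.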

Calf thymus DNA [4] = assay: Induction of DNA intercalation of calf thymus DNA at 1 uM by UV-vis spectrophotometric analysis; type: nucleic-acid assay; details: Bos taurus
Calf thymus DNA [5] = assay: Binding affinity to calf thymus DNA surface at 1 uM by UV-vis spectrophotometric analysis; type: nucleic-acid assay; details: Bos taurus
Calf thymus DNA [6] = assay: Induction of DNA intercalation of calf thymus DNA at 10 uM by spectrofluorimetric analysis; type: nucleic-acid assay; details: Bos taurus
In short: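 Fluorescence titration: CT-DNA added to compound solution and quenching of compound emission peak monitored (617 or 567 nm, depending on compound).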

Calf thymus DNA [7] = assay: Stabilization of calf thymus DNA at 1:1 DNA to compound molar ratio by CD spectroscopic analysis; type: nucleic-acid assay; details: Bos taurus
In short: (§2)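 CD spectra of CT-DNA with compound added at 10 µM to equal CT-DNA concentration (1:1), then raised to 1:2 DNA:ligand; positive band at 275 nm monitored.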

Calf thymus DNA [8] = assay: Stabilization of calf thymus DNA at 1:2 DNA to compound molar ratio by CD spectroscopic analysis; type: nucleic-acid assay; details: Bos taurus; in short: as §2
A549 = assay: Cytotoxicity against human A549 cells after 48 hrs by MTT assay; type: functional, cell-based; details: A549, 48 h
In short: (§3)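 Human cancer cell lines (A549 lung, MCF-7 breast, DU-145 prostate, HeLa cervical) exposed to compounds for 48 h; 50% inhibitory concentration derived, average of three individual experiments; doxorubicin reference agent.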

MCF7 = assay: Cytotoxicity against human MCF7 cells after 48 hrs by MTT assay; type: functional, cell-based; details: MCF7, 48 h; in short: as §3
DU-145 [9] = assay: Cytotoxicity against human DU145 cells after 48 hrs by MTT assay; type: functional, cell-based; details: DU-145, 48 h; in short: as §3
HeLa = assay: Cytotoxicity against human HeLa cells after 48 hrs by MTT assay; type: functional, cell-based; in short: as §3
DU-145 [10] = assay: Cell cycle arrest in human DU145 cells assessed as accumulation at subG1 phase at 0.5 uM after 48 hrs by propidium iodide staining-based flow cytometric analysis (reference value: 6.52%); type: functional
DU-145 [11] = assay: Cell cycle arrest in human DU145 cells assessed as accumulation at subG1 phase at 1 uM after 48 hrs by propidium iodide staining-based flow cytometric analysis (reference value: 6.52%); type: functional
DU-145 [12] = assay: Cell cycle arrest in human DU145 cells assessed as accumulation at G0/G1 phase at 0.5 uM after 48 hrs by propidium iodide staining-based flow cytometric analysis (reference value: 85.94%); type: functional
DU-145 [13] = assay: Cell cycle arrest in human DU145 cells assessed as accumulation at G0/G1 phase at 1 uM after 48 hrs by propidium iodide staining-based flow cytometric analysis (reference value: 85.94%); type: functional
DU-145 [14] = assay: Cell cycle arrest in human DU145 cells assessed as accumulation at S phase at 0.5 uM after 48 hrs by propidium iodide staining-based flow cytometric analysis (reference value: 4.02%); type: functional
DU-145 [15] = assay: Cell cycle arrest in human DU145 cells assessed as accumulation at S phase at 1 uM after 48 hrs by propidium iodide staining-based flow cytometric analysis (reference value: 4.02%); type: functional
DU-145 [16] = assay: Cell cycle arrest in human DU145 cells assessed as accumulation at G2/M phase at 0.5 uM after 48 hrs by propidium iodide staining-based flow cytometric analysis (reference value: 1.97%); type: functional
DU-145 [17] = assay: Cell cycle arrest in human DU145 cells assessed as accumulation at G2/M phase at 1 uM after 48 hrs by propidium iodide staining-based flow cytometric analysis (reference value: 1.97%); type: functional
DU-145 [18] = assay: Induction of apoptosis in human DU145 cells assessed as necrotic cells at 0.5 uM after 48 hrs by annexin V-FITC/propidium iodide staining-based flow cytometric analysis (reference value: 0.1%); type: functional
DU-145 [19] = assay: Induction of apoptosis in human DU145 cells assessed as necrotic cells at 1 uM after 48 hrs by annexin V-FITC/propidium iodide staining-based flow cytometric analysis (reference value: 0.1%); type: functional
DU-145 [20] = assay: Induction of apoptosis in human DU145 cells assessed as late apoptotic cells at 0.5 uM after 48 hrs by annexin V-FITC/propidium iodide staining-based flow cytometric analysis (reference value: 1.52%); type: functional
DU-145 [21] = assay: Induction of apoptosis in human DU145 cells assessed as late apoptotic cells at 1 uM after 48 hrs by annexin V-FITC/propidium iodide staining-based flow cytometric analysis (reference value: 1.52%); type: functional
DU-145 [22] = assay: Induction of apoptosis in human DU145 cells assessed as viable cells at 0.5 uM after 48 hrs by annexin V-FITC/propidium iodide staining-based flow cytometric analysis (reference value: 97.95%); type: functional; details: DU-145, 48 h, read-out: Activity
DU-145 [23] = assay: Induction of apoptosis in human DU145 cells assessed as viable cells at 1 uM after 48 hrs by annexin V-FITC/propidium iodide staining-based flow cytometric analysis (reference value: 97.95%); type: functional; details: DU-145, 48 h, read-out: Activity
DU-145 [24] = assay: Induction of apoptosis in human DU145 cells assessed as early apoptotic cells at 0.5 uM after 48 hrs by annexin V-FITC/propidium iodide staining-based flow cytometric analysis (reference value: 0.43%); type: functional
DU-145 [25] = assay: Induction of apoptosis in human DU145 cells assessed as early apoptotic cells at 1 uM after 48 hrs by annexin V-FITC/propidium iodide staining-based flow cytometric analysis (reference value: 0.43%); type: functional

inhibition [3]: Active
Activity (Calf thymus DNA [4]): Active
Activity (Calf thymus DNA [5]): Active
Activity (Calf thymus DNA [6]): Active
Activity (Calf thymus DNA [7]): Active
Activity (Calf thymus DNA [8]): Active
SMILES: CSC(=S)NCc1cc2c([nH]c3ccccc32)c(-c2ccc(F)cc2)n1
Activity (DU-145 [1]): Active
Activity (DU-145 [2]): Active
IC50 (A549): 4360 nM
IC50 (MCF7): 2450 nM
IC50 (DU-145 [9]): 1340 nM
IC50 (HeLa): 3460 nM
Activity (DU-145 [10]): 7.34%
Activity (DU-145 [11]): 15.61%
Activity (DU-145 [12]): 84.83%
Activity (DU-145 [13]): 75.52%
Activity (DU-145 [14]): 3.36%
Activity (DU-145 [15]): 3.34%
Activity (DU-145 [16]): 1.98%
Activity (DU-145 [17]): 2.33%
Activity (DU-145 [18]): 0.14%
Activity (DU-145 [19]): 0.96%
Activity (DU-145 [20]): 4.17%
Activity (DU-145 [21]): 14.68%
viability at 0.5 µM (DU-145 [22]): 94.6%
viability at 1 µM (DU-145 [23]): 80%
Activity (DU-145 [24]): 1.07%
Activity (DU-145 [25]): 4.4%
